Assay results reported in ChEMBL document CHEMBL1157224, “2-substituted furans from the roots of Polyalthia evecta” (J Nat Prod, 2006).
Converted amounts (≈) assume the structure as drawn.

Key:
NCI-H187 = experiment: Cytotoxicity against human NCI-H187 cells; type: functional, cell-based
Summary of the method: (§1)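 Human breast cancer (BC) and small cell lung cancer (NCI-H187) lines; colorimetric assay per Skehan; IC50 read-out; ellipticine as reference.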

[1] = system: Mycobacterium tuberculosis; experiment: Antimicrobial activity against Mycobacterium tuberculosis H37Ra by microplate alamar blue assay; type: functional
Summary of the method: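 M. tuberculosis H37Ra in microplate Alamar Blue assay; MIC read-out; isoniazid and kanamycin sulfate as reference drugs.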

Plasmodium falciparum [2] = experiment: Antimicrobial activity against Plasmodium falciparum; type: functional, organism-based
Summary of the method: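 P. falciparum K1 (multidrug-resistant) kept in culture per Trager–Jensen; microculture radioisotope test; growth read as [3H]-hypoxanthine uptake; IC50 = concentration giving 50% fewer parasites; artemisinin as reference standard.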

Human alphaherpesvirus 1 = experiment: Antiviral activity against HSV1; type: functional, organism-based
Summary of the method: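 Herpes simplex type 1 antiviral test by colorimetric method per Skehan; IC50 read-out; acyclovir as reference.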

Plasmodium falciparum [3] = experiment: Antimalarial activity against Plasmodium falciparum K1 by [3H]hypoxanthine uptake; type: functional, organism-based
Summary of the method: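 Multidrug-resistant K1 parasites cultured per Trager–Jensen. In vitro microculture radioisotope test, with parasite growth read as [3H]-hypoxanthine uptake. IC50 is the concentration giving 50% reduction in parasite growth. Artemisinin run as standard.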

[4] = Cytotoxicity against human BC clls; type: functional, cell-based; summary of the method: as §1

Structure (SMILES) | MIC [1] [µg/mL] | IC50 (Human alphaherpesvirus 1) [µg/mL] | also measured
OCCCCCCCCCCCCCC#CC#CCCCCc1ccco1 | 6.25 (≈ 16.9 µM) | – | IC50 (NCI-H187): 12.4 µg/mL (≈ 33.5 µM)
O=C(O)CCCC#CC#CCCCCCCCCCCCc1ccco1 | – | 47 (≈ 132 µM) | IC50 (Plasmodium falciparum [2]): 50 µg/mL (≈ 140 µM)
O=C(O)CCCC#CCCCCCCCCCCCCCc1ccco1 | – | 19.4 (≈ 53.8 µM) | –
COC(=O)CCCC#CCCCCCCCCCCCCCc1ccco1 | 3.1 (≈ 8.28 µM) | – | –
COC(=O)CCCC#CC#CCCCCCCCCCCCc1ccco1 | – | – | IC50 (Plasmodium falciparum [2]): 3.7 µg/mL (≈ 9.99 µM)
Nc1nc2c(ncn2COCCO)c(=O)[nH]1 [ACYCLOVIR] | – | 1.1 (≈ 4.88 µM) | –
C[C@@H]1CC[C@H]2[C@@H](C)C(=O)O[C@@H]3O[C@@]4(C)CC[C@@H]1[C@]32OO4 [ARTEMISININ] | – | – | IC50 (Plasmodium falciparum [3]): 0.001 µg/mL (≈ 0.00354 µM)
Cc1c2ccncc2c(C)c2c1[nH]c1ccccc12 [ELLIPTECINE] | – | – | IC50 [4]: 0.32 µg/mL (≈ 1.3 µM)
NNC(=O)c1ccncc1 [ISONIAZID] | 0.04 (≈ 0.292 µM) | – | –
NC[C@H]1O[C@H](O[C@H]2[C@H](O)[C@@H](O[C@H]3O[C@H](CO)[C@@H](O)[C@H](N)[C@H]3O)[C@H](N)C[C@@H]2N)[C@H](O)[C@@H](O)[C@@H]1O.O=S(=O)(O)O [KANAMYCIN SULFATE] | 2 | – | –
